Drawing on ChEMBL document CHEMBL5584288, “Synthesis, biological evaluation and metadynamics simulations of novel N-methyl β-sheet breaker peptides as inhibitors of Alzheimer's β-amyloid fibrillogenesis” (RSC Med Chem, 2024), this text covers Activity, inhibition and Drug uptake for five compounds.

Activity calls are given as the source filed them. No cut-off for these calls is given here. Square brackets hold non-standard residues; d marks the D form. Peptide text beside a SMILES is read from it. Sar = CNCC(=O)O

Series [1] relates to SH-SY5Y. Put plainly: Cytoprotective activity against amyloid beta (25 to 35 residues)-induced toxicity in human SH-SY5Y cells assessed as increase in cell viability incubated for 24 hrs by MTT assay. The following applies: dose 10-100 µM. The format is functional, cell-based. In a few lines:
(§1)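 SH-SY5Y cells seeded at 2.0 × 10^4 per well, after 24 h exposed to Aβ25–35 (100.0 μM; DMSO stock 12.5 mM) for 48 h, washed twice with PBS, then given test peptides for a further 24 h. MTT read-out as in cytotoxicity assay. Viability relative to untreated control cells. Mean ± SD of six measurements from three independent experiments.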
For orientation: Tetrazolium dyes change colour on reduction, which living cells bring about.

The target of series [2] is Amyloid-beta precursor protein (Homo sapiens) (UniProt P05067). Put plainly: Inhibition of amyloid beta (1 to 42) (unknown origin) aggregation assessed as reduction in amyloid beta fibril formation at 200 uM incubated for 12 hrs by ThT-based fluorescence analysis. In a few lines: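 Aβ1–42 (20 μM) incubated alone or with peptide (200 μM, tenfold molar excess) plus ThT (10 μM) in 20 mM Tris-HCl pH 7.4 at 20 °C. Real-time fluorescence (excitation 450 nm, emission 482 nm) recorded every 30 min for ~12 h. Intensity plotted against time. Three independent experiments.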
Sequence of Amyloid-beta precursor protein (Homo sapiens) (P05067 whole entry): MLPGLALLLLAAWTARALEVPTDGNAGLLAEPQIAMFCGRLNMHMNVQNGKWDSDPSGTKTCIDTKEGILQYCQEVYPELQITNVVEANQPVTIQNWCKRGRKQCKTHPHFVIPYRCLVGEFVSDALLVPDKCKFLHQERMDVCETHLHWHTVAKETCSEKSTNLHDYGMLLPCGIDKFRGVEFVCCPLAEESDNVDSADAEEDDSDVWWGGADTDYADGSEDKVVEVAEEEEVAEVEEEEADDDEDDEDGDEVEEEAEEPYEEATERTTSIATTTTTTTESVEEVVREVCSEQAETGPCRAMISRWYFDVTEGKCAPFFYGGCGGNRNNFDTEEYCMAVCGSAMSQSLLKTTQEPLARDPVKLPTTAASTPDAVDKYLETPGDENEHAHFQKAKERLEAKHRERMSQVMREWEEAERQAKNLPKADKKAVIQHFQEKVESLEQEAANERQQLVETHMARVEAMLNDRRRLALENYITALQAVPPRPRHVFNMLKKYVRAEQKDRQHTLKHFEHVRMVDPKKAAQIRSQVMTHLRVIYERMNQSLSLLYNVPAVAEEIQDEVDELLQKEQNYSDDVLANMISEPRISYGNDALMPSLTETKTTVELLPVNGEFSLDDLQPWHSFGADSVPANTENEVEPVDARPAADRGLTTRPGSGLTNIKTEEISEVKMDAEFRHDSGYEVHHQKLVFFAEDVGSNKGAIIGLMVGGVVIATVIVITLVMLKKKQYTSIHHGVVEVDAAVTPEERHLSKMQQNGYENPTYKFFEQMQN

Series [3] can be described thus: Drug uptake in human SH-SY5Y cells at 100 uM by UHPLC-HR MS analysis. The format is ADME, cell-based. In a few lines:
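SH-SY5Y cells seeded at 2.0 × 10^6 per 100 mm dish, treated after 24 h with peptides (100 μM) in FBS-free medium. Cell pellets quenched and extracted, sonicated 5 min, centrifuged 3500 rpm at 0 °C for 10 min. Supernatant lyophilized, reconstituted in acetonitrile and analysed by UHPLC-HR TOF-MS/MS, with extracted ion chromatograms of protonated molecular ions.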

Series [4] relates to SH-SY5Y. Put plainly: Cytotoxicity against human SH-SY5Y cells assessed as reduction in cell viability at 10 to 100 uM after 48 hrs by MTT assay. The following applies: dose 10-100 µM. The format is toxicity, cell-based. In outline: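 Human SH-SY5Y neuroblastoma cells in DMEM with 10% FBS, penicillin/streptomycin, 37 °C, 5% CO2. Seeded at 1.5 × 10^4 per well, treated after 24 h, exposed 48 h. MTT 0.50 mg mL⁻¹ for 4 h at 37 °C, formazan dissolved in DMSO, absorbance 570 nm. Viability expressed as % mitochondrial redox activity of untreated control.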

Series [5] relates to SH-SY5Y. Put plainly: Cytoprotective activity against amyloid beta (25 to 35 residues)-induced toxicity in human SH-SY5Y cells assessed as increase in cell viability at 100 uM incubated for 24 hrs by MTT assay relative to control. The format is functional. In a few lines: as §1
Series [6] deals with SH-SY5Y. Put plainly: Cytoprotective activity against amyloid beta (25 to 35 residues)-induced toxicity in human SH-SY5Y cells assessed as increase in cell viability at 10 uM incubated for 24 hrs by MTT assay relative to control. The format is functional. In a few lines:
as §1

For the compound `CC(=O)N[C@@H](CCCCN)C(=O)N(C)CC(=O)N[C@H](C(=O)N[C@@H](Cc1ccccc1)C(=O)N[C@@H](Cc1ccccc1)C(=O)N(C)CC(=O)N[C@@H](CCC(=O)O)C(N)=O)C(C)C` (Ac-K[Sar]VFF[Sar]E-NH2), the Activity entry with SH-SY5Y [1] is “Dose-Dependent Effect”; in the series with SH-SY5Y [4], “Non-Toxic”; with SH-SY5Y [5] it was 142.1%. In addition, the inhibition result in series [2] is “Active”. Besides, the Drug uptake entry in series [3] is “Active”.

For the compound `CC(=O)N[C@@H](CCCCN)C(=O)N(C)CC(=O)N[C@H](C(=O)N[C@@H](Cc1ccccc1)C(=O)N(C)CC(=O)N[C@@H](CCC(=O)O)C(N)=O)C(C)C` (Ac-K[Sar]VF[Sar]E-NH2), the Activity entry with SH-SY5Y [1] is “Dose-Dependent Effect”; in the series on SH-SY5Y [4], “Non-Toxic”; in the series with SH-SY5Y [6] it was ~30%. Further, the inhibition result in series [2] was “Active”. Moreover, the Drug uptake entry in series [3] is on record as “Active”.

As to `CC(=O)N[C@@H](Cc1ccccc1)C(=O)N[C@@H](CCCCN)C(=O)N[C@@H](CCC(=O)O)C(=O)N(C)CC(=O)N(C)CC(=O)N[C@H](C(N)=O)C(C)C` (Ac-FKE[Sar][Sar]V-NH2), the inhibition result in series [2] was “Active”.

As to `CC[C@H](C)[C@H](NC(C)=O)C(=O)N[C@H](C(=O)N(C)CC(=O)N[C@@H](CC(C)C)C(=O)N[C@@H](CCSC)C(=O)N[C@H](C(=O)NCC(=O)N(C)CC(=O)N[C@H](C(N)=O)C(C)C)C(C)C)[C@@H](C)CC`, the inhibition result in series [2] was “Active”.

Regarding Ac-LPFFD-NH2, the Activity entry in the series with SH-SY5Y [1] is “Dose-Dependent Effect”; in the series on SH-SY5Y [4], “Non-Toxic”; with SH-SY5Y [5] it was 110.8%. For the same compound, the inhibition result in series [2] was “Active”.
